We go through five compounds from ChEMBL document CHEMBL1121973, “Synthesis and comparison of some cardiovascular properties of the stereoisomers of labetalol” (1982).

Assay [1] deals with Rattus norvegicus. The assay is described as follows: Change in Heart rate(beats/min) was determined after 2 hr of (10 mg/kg p.o.) administration in conscious, spontaneously hypertensive rats. The class given is functional. A digest of the protocol:
(§1)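 Conscious spontaneously hypertensive rats (n = 4 per group) were dosed orally at 10 mg/kg as HCl salts, with placebo as a control group. Blood pressure was measured directly, and heart rate was also recorded. Changes from pre-dose values were read at 1, 2, 3 and 4 h and reported as means ± SEM. Analysis used ANOVA with Duncan's multiple range statistic.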

Assay [2] concerns Rattus norvegicus. The experiment in a line: Change in Heart rate(beats/min) was determined after 4 hr of (10 mg/kg p.o.) administration in conscious, spontaneously hypertensive rats. The class given is functional. A digest of the protocol: as §1
The subject of assay [3] is Rattus norvegicus. The assay is described as follows: Antihypertensive activity was determined by Heart rate(beats/min) measurement before dosing in conscious, spontaneously hypertensive rats. It is filed as functional. Summed up: (§2)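 Blood pressure (mmHg) and heart rate (beats/min) were measured directly in conscious spontaneously hypertensive rats before oral dosing. Groups had n = 4, and values are means ± SEM.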

Assay [4] concerns Rattus norvegicus. The experiment in a line: Antihypertensive activity was determined before dosing in conscious, spontaneously hypertensive rats(SHR). It is filed as functional. A digest of the protocol: as §2
Assay [5] relates to Rattus norvegicus. The assay is described as follows: Change in blood-pressure was determined after 2 hr administration of (10 mg/kg/po) in conscious, spontaneously hypertensive rats(SHR). It is filed as functional. Summed up:
as §1

The test system of assay [6] is Rattus norvegicus. The assay is described as follows: Change in blood-pressure was determined after 4 hr administration of (10 mg/kg/po) in conscious, spontaneously hypertensive rats(SHR). It is filed as functional. A digest of the protocol:
as §1

The target of assay [7] is Beta-1 adrenergic receptor (Rattus norvegicus) (UniProt P18090). The assay is described as follows: Antagonistic activity was determined for 50% inhibition of tachycardia response in anesthetized, normotensive rat at a dose range of 0.3-3 mg/kg(iv). It is filed as functional, organism-based. A digest of the protocol: (§3)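 Anesthetized normotensive rats received the test agent iv as HCl salts in three cumulative doses. The tachycardic response to (±)-isoproterenol (0.1 mg/kg iv) was measured. ID50 is the iv dose giving 50% inhibition of that response, reported as mean ± SEM. Analysis used analysis of variance with Duncan's multiple range statistic.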

The subject of assay [8] is Adrenergic receptor alpha (Rattus norvegicus). The experiment in a line: Relative alpha-adrenergic blocking potency was determined after administration of intravenously.
The test system of assay [9] is Rattus norvegicus. The experiment in a line: Antihypertensive activity was determined before dosing in conscious, spontaneously hypertensive rats(SHR); 12/~1. The class given is functional.
Assay [10] has as its target T1, Adrenergic receptor alpha (Rattus norvegicus) (UniProt P15823+P23944+P43140+P22086+P19328+P22909).
Assay [11] deals with Rattus norvegicus. The assay is described as follows: Change in Heart rate(beats/min) was determined after 1 hr of (10 mg/kg p.o.) administration in conscious, spontaneously hypertensive rats. The class given is functional. A digest of the protocol: as §1
Assay [12] relates to Rattus norvegicus. The experiment in a line: Change in blood-pressure was determined after 1 hr administration of (10 mg/kg/po) in conscious, spontaneously hypertensive rats(SHR). The class given is functional. Summed up: as §1
The test system of assay [13] is Rattus norvegicus. The experiment in a line: Change in blood-pressure was determined after 3h administration of (10 mg/kg/po) in conscious, spontaneously hypertensive rats(SHR). It is filed as functional. A digest of the protocol:
as §1

Assay [14] relates to Rattus norvegicus. The assay is described as follows: Change in Heart rate(beats/min) was determined after 3h of (10 mg/kg p.o.) administration in conscious, spontaneously hypertensive rats. The class given is functional. Summed up: as §1
Assay [15] in a line: Ratio of Relative potency of beta1/alpha bock values; 26-39.
Assay [16] addresses Beta-1 adrenergic receptor (Rattus norvegicus) (UniProt P18090). The experiment in a line: Antagonistic activity was determined for 50% inhibition of tachycardia response in anesthetized, normotensive rat at a dose range of 0.1-1(iv). The class given is functional, organism-based. A digest of the protocol:
as §3

The target is the same in assay [17]. The experiment in a line: Potency to block Beta-1 adrenergic receptor relative to labetolol. A digest of the protocol:
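Rats, iv dosing as HCl salts in three cumulative doses. Antagonism of the tachycardic response to (±)-isoproterenol (0.1 mg/kg iv) was measured. ID50 is the dose giving 50% inhibition of that response (mean ± SEM), with 3-8 animals per compound. Statistics used analysis of variance with Duncan's multiple range test.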

For assay [18], the system named is Rattus norvegicus. The experiment in a line: Decrease in blood pressure(mm/Hg) was determined after administration of (10 mg/kg/po); 30-32/>4. It is filed as functional.
For assay [19], the species on record is Rattus norvegicus. The assay is described as follows: Potency (vasodilation) relative to labetolol. It is filed as functional.
Assay [20] addresses T1, Adrenergic receptor alpha (Rattus norvegicus). This is another data set of the same source.
Assay [21] relates to Rattus norvegicus. The experiment in a line: Decrease in blood pressure(mm/Hg) was determined after administration of (10 mg/kg/po). The class given is functional. Summed up: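 Conscious spontaneously hypertensive rats, n = 4 per group, placebo control. Single oral dose of 10 mg/kg as HCl salt. Blood pressure and heart rate were measured directly before dosing and at 1, 2, 3 and 4 h after. Change from predose is given as mean ± SEM. Statistics used analysis of variance with Duncan's multiple range test.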

For assay [22], the target named is Beta-1 adrenergic receptor (Rattus norvegicus) (UniProt P18090). The assay is described as follows: Antagonistic activity was determined for 50% inhibition of tachycardia response in anesthetized, normotensive rat at a dose range of 0.3-3 mg/kg(iv); Inactive. The class given is functional, organism-based. A digest of the protocol: as §3
The test system of assay [23] is Rattus norvegicus. The assay is described as follows: Change in blood-pressure was determined after 2 hr administration of(10 mg/kg/po) in conscious, spontaneously hypertensive rats(SHR). The class given is functional. A digest of the protocol:
as §1

The subject of assay [24] is Rattus norvegicus. The assay is described as follows: Change in blood-pressure was determined after 4 hr administration of(10 mg/kg/po) in conscious, spontaneously hypertensive rats(SHR). It is filed as functional. A digest of the protocol: as §1
The target in assay [25] is Beta-1 adrenergic receptor (Rattus norvegicus) (UniProt P18090). The experiment in a line: Antagonistic activity was determined for 50% inhibition of tachycardia response in anesthetized, normotensive rat at a dose range of 0.03-0.3 mg/kg(iv). It is filed as functional, organism-based. Summed up: as §3
The target in assay [26] is T1, Adrenergic receptor alpha (Rattus norvegicus). This is another data set of the same source.
Assay [27] is described as follows: Ratio of Relative potency of beta1/alpha bock values. It is filed as functional.
Assay [28] concerns Rattus norvegicus. The experiment in a line: Change in blood-pressure was determined after 1 hr administration of(10 mg/kg/po) in conscious, spontaneously hypertensive rats(SHR). It is filed as functional. A digest of the protocol: as §1
Assay [29] concerns Rattus norvegicus. The experiment in a line: Change in blood-pressure was determined after 3h administration of(10 mg/kg/po) in conscious, spontaneously hypertensive rats(SHR). The class given is functional. Summed up:
as §1

Activity calls are given as the source filed them. The calls are words filed in the database; no cut-off is given here. A value given as a limit tells only on which side of the number the result lay.

Sequence of Beta-1 adrenergic receptor (Rattus norvegicus) (P18090 whole entry, looked up): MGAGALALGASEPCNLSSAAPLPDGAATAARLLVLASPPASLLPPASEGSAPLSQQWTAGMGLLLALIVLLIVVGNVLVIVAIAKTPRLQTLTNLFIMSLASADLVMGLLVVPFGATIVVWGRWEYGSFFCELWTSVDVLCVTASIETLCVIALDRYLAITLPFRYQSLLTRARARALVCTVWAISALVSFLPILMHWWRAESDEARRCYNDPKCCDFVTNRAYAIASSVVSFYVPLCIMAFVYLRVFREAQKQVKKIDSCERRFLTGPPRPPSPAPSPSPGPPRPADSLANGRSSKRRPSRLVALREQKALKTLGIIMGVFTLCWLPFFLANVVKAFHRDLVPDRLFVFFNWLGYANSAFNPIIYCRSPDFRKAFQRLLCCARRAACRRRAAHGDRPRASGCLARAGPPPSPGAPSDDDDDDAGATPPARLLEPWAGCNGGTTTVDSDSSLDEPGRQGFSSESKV

Take `C[C@H](CCc1ccccc1)NC[C@@H](O)c1ccc(O)c(C(N)=O)c1.Cl`: the Heart rate in the assay on Rattus norvegicus [1] was -16 beats min-1; with Rattus norvegicus [2], -39 beats min-1; in the assay on Rattus norvegicus [3], 359 beats min-1; in the assay on Rattus norvegicus [11] it was -9 beats min-1; in the assay on Rattus norvegicus [14], -34 beats min-1. The compound further gave a BP with Rattus norvegicus [4] of 158 mmHg. The “Change in BP” value is given as -5 mmHg with Rattus norvegicus [5], -3 mmHg in the assay on Rattus norvegicus [6], -12 mmHg in the assay on Rattus norvegicus [12] and -4 mmHg with Rattus norvegicus [13]. The ID50 was 5 mg/kg in assay [7] and 1.3 mg/kg in [10]. In assay [8], this compound registered a Relative potency of 5.1. Further, in the assay with Rattus norvegicus [9], the Decreace in BP was 12 mmHg.

With `CC(CCc1ccccc1)NCC(O)c1ccc(O)c(C(N)=O)c1` (centres undefined) [LABETALOL], the Heart rate in the assay with Rattus norvegicus [1] is listed as -18 beats min-1; with Rattus norvegicus [2], -23 beats min-1; with Rattus norvegicus [3] it was 362 beats min-1; in the assay on Rattus norvegicus [11] it was -13 beats min-1; in the assay with Rattus norvegicus [14] it was -27 beats min-1. Moreover, the Ratio in [15] was determined as 26. In the assay on Rattus norvegicus [4], this compound gave a BP of 160 mmHg. For the same compound, the “Change in BP” value is reported as -22 mmHg with Rattus norvegicus [5], -20 mmHg in the assay on Rattus norvegicus [6], -29 mmHg in the assay with Rattus norvegicus [12] and -20 mmHg with Rattus norvegicus [13]. Further, the figures for the ID50 in assay [16] and in assay [10] were 0.25 mg/kg and 7.1 mg/kg, respectively. In addition, the Relative potency (in assay [17]; in the assay filed under Rattus norvegicus [19]) was 1 in each case. The “Decrease in blood pressure” value in the assay on Rattus norvegicus [18] is reported as over 30.

On to `C[C@@H](CCc1ccccc1)NC[C@H](O)c1ccc(O)c(C(N)=O)c1.Cl`, for which the Heart rate with Rattus norvegicus [1] is 5 beats min-1; with Rattus norvegicus [2], 6 beats min-1; in the assay on Rattus norvegicus [3], 362 beats min-1; in the assay on Rattus norvegicus [11] it was 7 beats min-1; in the assay with Rattus norvegicus [14], -8 beats min-1. In addition, the BP in the assay with Rattus norvegicus [4] worked out at 164 mmHg. In addition, the “Change in BP” value is -2 mmHg in the assay on Rattus norvegicus [5], 8 mmHg in the assay on Rattus norvegicus [6], -5 mmHg with Rattus norvegicus [12] and 6 mmHg in the assay on Rattus norvegicus [13]. This compound also registered an ID50 in assay [7] of 4.1 mg/kg. In [17], this compound had a Relative potency of under 0.06. In assay [20], the ID50 entry was “inactive”. Besides, the “Decrease in blood pressure” value in the assay with Rattus norvegicus [21] is listed as 0.

For `C[C@@H](CCc1ccccc1)NC[C@@H](O)c1ccc(O)c(C(N)=O)c1.Cl`, the Heart rate in the assay on Rattus norvegicus [1] was 1 beats min-1; in the assay with Rattus norvegicus [2], -7 beats min-1; in the assay with Rattus norvegicus [3] it was 356 beats min-1; with Rattus norvegicus [11], 8 beats min-1; with Rattus norvegicus [14] it was -4 beats min-1. This compound also showed a BP in the assay with Rattus norvegicus [4] of 159 mmHg. Besides, the “Change in BP” value in the assay on Rattus norvegicus [5] worked out at 10 mmHg; with Rattus norvegicus [6], 8 mmHg; in the assay with Rattus norvegicus [12], 4 mmHg; in the assay on Rattus norvegicus [13], 11 mmHg. In assay [17], this compound returned a Relative potency of 0. In assay [10], the ID50 came out at 4.8 mg/kg. The ID50 entry in assay [22] was “inactive”. Further, the “Decrease in blood pressure” value in the assay with Rattus norvegicus [21] was 0.

As for `C[C@H](CCc1ccccc1)NC[C@H](O)c1ccc(O)c(C(N)=O)c1.Cl` [DILEVALOL HYDROCHLORIDE], the Heart rate is on record as -41 beats min-1 in the assay with Rattus norvegicus [1]; -45 beats min-1 in the assay with Rattus norvegicus [2]; 378 beats min-1 in the assay on Rattus norvegicus [3]; -47 beats min-1 in the assay with Rattus norvegicus [11]; -55 beats min-1 in the assay with Rattus norvegicus [14]. The compound further returned a BP with Rattus norvegicus [4] of 160 mmHg. The “Change in BP” value with Rattus norvegicus [23] is reported as -26 mmHg; with Rattus norvegicus [24] it was -27 mmHg; in the assay on Rattus norvegicus [28] it was -26 mmHg; with Rattus norvegicus [29] it was -29 mmHg. For the same compound, the ID50 is 0.07 mg/kg in assay [25] and 35 mg/kg in assay [26]. The values for the Relative potency (in assay [17]; in the assay filed under Rattus norvegicus [19]) were 3.5 and 7, respectively. Moreover, the “Decrease in blood pressure” value in the assay with Rattus norvegicus [18] was over 30. Further, the Ratio in assay [27] was over 500.
